Key:
Mus musculus [1] = assay: Drug level in male wild type mouse treated with 500 mg/kg for 7 to 14 days dosed through vitamin E-deficient base diet by UPLC-ESI-QTOFMS method based metabolomics analysis; type: ADME, organism-based; design: dose 500 mg/kg; details: in vivo, po
Mus musculus [2] = assay: Drug level in male PXR-humanized mouse treated with 500 mg/kg for 7 to 14 days dosed through vitamin E-deficient base diet by UPLC-ESI-QTOFMS method based metabolomics analysis; type: ADME, organism-based; design: dose 500 mg/kg; details: in vivo, po
Mus musculus [3] = assay: Drug level in male PXR null mouse treated with 500 mg/kg for 7 to 14 days dosed through vitamin E-deficient base diet by UPLC-ESI-QTOFMS method based metabolomics analysis; type: ADME, organism-based; design: dose 500 mg/kg; details: in vivo, po
Ugt1a1 = assay: Induction of Ugt1a1 gene expression in wild type mouse liver at 50 mg/kg dosed through gavage daily for 4 days by qPCR method; type: ADME, organism-based; design: dose 50 mg/kg; details: po, read-out: FC
Cyp2b10 = assay: Induction of Cyp2b10 gene expression in wild type mouse liver at 50 mg/kg dosed through gavage daily for 4 days by qPCR method; type: ADME, organism-based; design: dose 50 mg/kg; details: po, read-out: FC
Ugt1a10 [4] = assay: Induction of Ugt1a10 gene expression in PXR null mouse liver at 50 mg/kg dosed through gavage daily for 4 days by qPCR method; type: ADME, organism-based; design: dose 50 mg/kg; details: po, read-out: FC
Mus musculus [5] = assay: Reduction in Ugt1a6b gene expression in PXR-humanized mouse liver at 10 mg/kg dosed through gavage daily for 4 days by qPCR method; details: in vivo, po, 96 h
Cyp3a11 = assay: Induction of Cyp3a11 gene expression in wild type mouse liver at 50 mg/kg dosed through gavage daily for 4 days by qPCR method; type: ADME, organism-based; design: dose 50 mg/kg; details: po, read-out: FC
Cyp2c55 = assay: Induction of Cyp2c55 gene expression in wild type mouse liver at 50 mg/kg dosed through gavage daily for 4 days by qPCR method; type: ADME, organism-based; design: dose 50 mg/kg; details: po, read-out: FC
[6] = molecular target: T1, PXR (Nuclear receptor subfamily 1 group I member 2) (Mus musculus, UniProt O54915); assay: Activation of mouse PXR expressed in human HepG2 cells at 10 uM after 24 hrs by firefly luciferase DR3 reporter gene assay; type: ADME, cell-based; details: human HepG2 cells expressing mouse PXR, read-out: FC
T1 sequence (O54915 whole entry): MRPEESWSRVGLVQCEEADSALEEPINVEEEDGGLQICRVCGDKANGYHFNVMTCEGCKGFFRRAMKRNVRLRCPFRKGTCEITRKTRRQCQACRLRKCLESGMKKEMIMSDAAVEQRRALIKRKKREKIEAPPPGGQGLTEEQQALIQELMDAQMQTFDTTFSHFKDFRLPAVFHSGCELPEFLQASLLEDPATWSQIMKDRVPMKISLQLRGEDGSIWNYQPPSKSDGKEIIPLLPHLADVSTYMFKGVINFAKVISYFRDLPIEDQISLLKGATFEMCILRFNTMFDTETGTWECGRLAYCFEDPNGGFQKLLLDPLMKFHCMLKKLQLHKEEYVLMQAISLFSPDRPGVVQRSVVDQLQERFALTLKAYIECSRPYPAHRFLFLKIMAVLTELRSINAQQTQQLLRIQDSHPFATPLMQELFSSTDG
Procedure, shortened: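 HepG2 cells grown in DMEM + 10% FBS were transfected with 10 ng mouse PXR, 100 ng DR3 firefly luciferase reporter and 2 ng Renilla pRL-SV40. Compound in DMSO was added 24 h after transfection and left for 24 h. Dual luciferase was then read, firefly normalized to Renilla per well, and expressed as fold over DMSO control.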

Ugt2b5 = assay: Induction of Ugt2b5 gene expression in wild type mouse liver at 50 mg/kg dosed through gavage daily for 4 days by qPCR method; type: ADME, organism-based; design: dose 50 mg/kg; details: po, read-out: FC
Mus musculus [7] = assay: Reduction in Ugt1a6a gene expression in PXR-humanized mouse liver at 10 mg/kg dosed through gavage daily for 4 days by qPCR method; details: in vivo, po, 96 h
Ugt1a9 = assay: Induction of Ugt1a9 gene expression in wild type mouse liver at 50 mg/kg dosed through gavage daily for 4 days by qPCR method; type: ADME, organism-based; design: dose 50 mg/kg; details: po, read-out: FC
Cyp2c29 [8] = assay: Induction of Cyp2c29 gene expression in wild type mouse liver at 50 mg/kg dosed through gavage daily for 4 days by qPCR method; type: ADME, organism-based; design: dose 50 mg/kg; details: po, read-out: FC
Ugt2b34 = assay: Induction of Ugt2b34 gene expression in wild type mouse liver at 50 mg/kg dosed through gavage daily for 4 days by qPCR method; type: ADME, organism-based; design: dose 50 mg/kg; details: po, read-out: FC
Cyp2c29 [9] = assay: Induction of Cyp2c29 gene expression in male PXR null mouse liver at 50 mg/kg dosed through gavage daily for 4 days by qPCR method; details: po, read-out: FC
Ugt1a10 [10] = assay: Induction of Ugt1a10 gene expression in wild type mouse liver at 50 mg/kg dosed through gavage daily for 4 days by qPCR method; type: ADME, organism-based; design: dose 50 mg/kg; details: po, read-out: FC
Mus musculus [11] = assay: Reduction in Ugt1a6b gene expression in wild type mouse liver at 50 mg/kg dosed through gavage daily for 4 days by qPCR method; type: ADME, organism-based; design: dose 50 mg/kg; details: in vivo, po, 96 h

| Compound | Drug metabolism (Mus musculus [1]) | Drug metabolism (Mus musculus [2]) | Drug metabolism (Mus musculus [3]) | fold induction at 96 h (Ugt1a1) | fold induction at 96 h (Cyp2b10) | fold induction at 96 h (Ugt1a10 [4]) | fold change (FC) (Mus musculus [5]) | fold induction at 96 h (Cyp3a11) | fold induction at 96 h (Cyp2c55) | fold induction at 24 h, 10 µM [6] | fold induction at 96 h (Ugt2b5) | fold change (FC) (Mus musculus [7]) | fold induction at 96 h (Ugt1a9) | fold induction at 96 h (Cyp2c29 [8]) | fold induction at 96 h (Ugt2b34) | fold induction at 96 h (Cyp2c29 [9]) | fold induction at 96 h (Ugt1a10 [10]) | fold change (FC) (Mus musculus [11]) |
| --- | --- | --- | --- | --- | --- | --- | --- | --- | --- | --- | --- | --- | --- | --- | --- | --- | --- | --- |
| CN1CC(=O)NC1=N [CREATININE] | metabolite_detected | metabolite_detected | metabolite_detected | – | – | – | – | – | – | – | – | – | – | – | – | – | – | – |
| CC(=O)[C@H]1[C@H](C#N)C[C@H]2[C@@H]3CC=C4C[C@@H](O)CC[C@]4(C)[C@H]3CC[C@@]21C [PREGNENOLONE CARBONITRILE] | – | – | – | 3.1 | 160 | 1.8 | 1.8 | 20.9 | 303 | 9.5 | 1.4 | 2 | 9.4 | 9.2 | 3.2 | 1.6 | 2.8 | 1.3 |

— ChEMBL document CHEMBL3526106, “Cytochrome P450 regulation by α-tocopherol in Pxr-null and PXR-humanized mice” (Drug Metab Dispos, 2013)
